Structures can show the parent of a compound that is named as a salt.
Key:
Type in all cases: functional, cell-based
A549 = experiment: Cytotoxicity against human A549 cells after 72 hrs by SRB assay; conditions: A549, 72 h
Method in brief: (§1)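 Adherent cells plated 24 h before treatment and exposed continuously to compound at 100, 10, 1 and 0.1 µM for 72 h. Cells were then fixed and stained with sulforhodamine B, and IC50 was determined. Amrubicin hydrochloride served as the positive control.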

HT-29 = experiment: Cytotoxicity against human HT-29 cells after 72 hrs by SRB assay; conditions: HT-29, 72 h; method in brief: as §1
K562 = experiment: Cytotoxicity against human K562 cells after 72 hrs by SRB assay; conditions: K562, 72 h

Structure (SMILES) | IC50 (A549) [µM] | IC50 (HT-29) [µM] | IC50 (K562) [µM]
C[C@@H]1C(=O)O[C@H]2[C@@H]1O[C@]13O[C@@]4(CC[C@]5(C)C(=O)[C@](C)(O)[C@H]2[C@H]15)C[C@]12OC(=O)C[C@H]1O[C@@](C)(CO)[C@@H]2CC[C@H]4C3=O [SCHISANDILACTONE I] | > 100 | > 100 | > 100
C[C@H]1C(=O)O[C@@H]2[C@H]1O[C@@]1(C)C(=O)[C@@]3(C)CC[C@]45C[C@]67OC(=O)C[C@H]6OC(C)(C)[C@@H]7C[C@@H](O)[C@H]4C(=O)[C@@](O)(O5)[C@H]3[C@@]21O [SCHISANDILACTONE D] | > 100 | > 100 | > 100
C[C@H]1C(=O)O[C@@H]2[C@H]1O[C@]1(C)[C@H]2[C@H]2[C@](C)(CC[C@]34C[C@]56OC(=O)C[C@H]5OC(C)(C)[C@@H]6C[C@H](O)[C@H]3C(=O)[C@@]2(O)O4)[C@@H]1O [SCHISANDILACTONE B] | > 100 | > 100 | > 100
CC1=C[C@@H]2O[C@]34O[C@@]5(CC[C@]6(C)C(=O)[C@](C)(O)[C@]2(OC1=O)[C@H]36)C[C@]12OC(=O)C[C@H]1O[C@@](C)(CO)[C@@H]2CC[C@@]5(O)C4=O [SCHISANDILACTONE A] | > 100 | > 100 | > 100
C[C@@H]1C(=O)O[C@H]2[C@@H]1O[C@]13O[C@@]4(CC(=O)[C@]5(C)C(=O)[C@](C)(O)[C@@]2(O)[C@@H]51)C[C@]12OC(=O)C[C@H]1O[C@@](C)(CO)[C@@H]2CC[C@@H]4[C@H]3O [SCHISANDILACTONE H] | > 100 | > 100 | > 100
C[C@H]1C(=O)O[C@@H]2[C@H]1O[C@@]1(C)C(=O)[C@@]3(C)CC[C@]45C[C@]67OC(=O)C[C@H]6OC(C)(C)[C@@H]7C[C@H](O)[C@H]4C(=O)[C@@](O)(O5)[C@H]3[C@@]21O [SCHISANDILACTONE C] | > 100 | > 100 | > 100
CC1=C[C@@H]([C@]2(O)[C@H]3[C@](C)(CC[C@]45C[C@]67OC(=O)C[C@H]6OC(C)(C)[C@@H]7C[C@@H](O)[C@H]4C(=O)[C@@]3(O)O5)C(=O)[C@]2(C)O)OC1=O [SCHISANDILACTONE F] | > 100 | > 100 | > 100
CC(=O)[C@]1(N)Cc2c(O)c3c(c(O)c2[C@@H](O[C@H]2C[C@H](O)[C@H](O)CO2)C1)C(=O)c1ccccc1C3=O [AMRUBICIN HYDROCHLORIDE] | 0.94 | 4.57 | 1.2
CC1=C[C@@H]([C@@H]2[C@H]3[C@](C)(C(=O)C[C@]45C[C@]67OC(=O)C[C@H]6O[C@@](C)(CO)[C@@H]7CC[C@@H]4[C@@H](O)[C@@]3(O)O5)C(=O)[C@]2(C)O)OC1=O [SCHISANDILACTONE E] | > 100 | > 100 | > 100
C[C@@H]1C(=O)O[C@H]2[C@@H]1O[C@]13O[C@@]4(CC[C@]5(C)C(=O)[C@](C)(O)[C@@]2(O)[C@H]15)C[C@]12OC(=O)C[C@H]1O[C@@](C)(CO)[C@@H]2C[C@@H]1O[C@@]14C3=O [SCHISANDILACTONE J] | > 100 | > 100 | > 100
C[C@@H]1C(=O)O[C@H]2[C@@H]1O[C@]13O[C@@]4(CC(=O)[C@]5(C)C(=O)[C@](C)(O)[C@H]2[C@@H]51)C[C@]12OC(=O)C[C@H]1O[C@@](C)(CO)[C@@H]2CC[C@H]4[C@H]3O [SCHISANDILACTONE G] | > 100 | > 100 | > 100
